Test results taken from ChEMBL document CHEMBL1148222, “Chemical constituents of Glycosmis arborea: three new carbazole alkaloids and their biological activity” (J Nat Prod, 2004).

What was measured:
Type in all cases: cell-based
Raji [1] = experiment: Inhibition of TPA-induced EBV-early antigen activation in human Raji cells at 32 […] after 48 hrs relative to control; set-up: scale not given: the % may be the effect or the level left; details: human gammaherpesvirus 4
How it was run: (§1)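 Raji cells at 10^6 cells/mL were resuspended in RPMI 1640 with 10% FCS. Induction used 4 mM n-butyric acid plus 32 pmol TPA (20 ng/mL), with test compound in DMSO at mol ratios of 10–1000 to TPA. Cells were held 48 h at 37 °C. EA-positive cells were counted blind, at least 500 cells per assay, and expressed as % of the TPA-only control (100%) ± SD.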

Raji [2] = experiment: Inhibition of TPA-induced EBV-early antigen activation in human Raji cells at 0.32 […] after 48 hrs relative to control; set-up: scale not given: the % may be the effect or the level left; details: human gammaherpesvirus 4; how it was run: as §1
Raji [3] = experiment: Cytotoxicity against human Raji cells at 0.32 […] after 48 hrs by trypan blue staining method
How it was run: (§2)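 Raji cells grown to 10^6 cells/mL, then resuspended in RPMI 1640 with 10% FCS. Medium held 4 mM n-butyric acid, 32 pmol TPA (20 ng/mL in DMSO) and test compound in DMSO. Culture ran 48 h at 37 °C. Viable cells were counted by hemocytometer with Trypan Blue exclusion. At least 60% survival is required for a valid EBV-EA reading.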

Raji [4] = experiment: Inhibition of TPA-induced EBV-early antigen activation in human Raji cells at 3.2 […] after 48 hrs relative to control; set-up: scale not given: the % may be the effect or the level left; details: human gammaherpesvirus 4; how it was run: as §1
Raji [5] = experiment: Cytotoxicity against human Raji cells at 16 […] after 48 hrs by trypan blue staining method; how it was run: as §2
Raji [6] = experiment: Cytotoxicity against human Raji cells at 32 […] after 48 hrs by trypan blue staining method; how it was run: as §2
Raji [7] = experiment: Inhibition of TPA-induced EBV-early antigen activation in human Raji cells at 16 […] after 48 hrs relative to control; set-up: scale not given: the % may be the effect or the level left; details: human gammaherpesvirus 4; how it was run: as §1
Raji [8] = experiment: Cytotoxicity against human Raji cells at 3.2 […] after 48 hrs by trypan blue staining method; how it was run: as §2

| Structure (SMILES) | Activity (Raji [1]) [%] | Activity (Raji [2]) [%] | Activity (Raji [3]) [%] | Activity (Raji [4]) [%] | Activity (Raji [5]) [%] | Activity (Raji [6]) [%] | Activity (Raji [7]) [%] | Activity (Raji [8]) [%] |
| --- | --- | --- | --- | --- | --- | --- | --- | --- |
| COc1cccc2c(=O)c3ccoc3n(C)c12 | 19.9 | 100 | > 80 | 79.5 | > 80 | 60 | 40.5 | > 80 |
| Cn1c(Cc2ccccc2)nc(=O)c2ccccc21 [ARBORINE] | 12.7 | 100 | > 80 | 75.6 | > 80 | 60 | 40.4 | > 80 |
| COc1cc2c(c(O)c1OC)c(=O)c1ccccc1n2C [ARBORININE] | 2.7 | 95.6 | > 80 | 74.3 | > 80 | 60 | 39.6 | > 80 |
| CC1=C(/C=C/C(C)=C/C=C/C(C)=C/C=C/C=C(C)/C=C/C=C(C)/C=C/C2=C(C)CCCC2(C)C)C(C)(C)CCC1 [BETA CAROTENE] | 9.1 | 100 | > 80 | – | > 80 | 60 | – | > 80 |
| COc1c2ccoc2nc2c(OC)cccc12 [GAMMA-FAGARINE] | 15.4 | 100 | > 80 | 77.7 | > 80 | 60 | 38.2 | > 80 |
| COc1ccc2[nH]c3cc(O)c(C)cc3c2c1CC=C(C)C [GLYBOMINE B] | 15.3 | 96.4 | > 80 | 68.7 | > 80 | 60 | 46.7 | > 80 |
| CC(C)=CCc1c(O)ccc2[nH]c3cc(O)c(C)cc3c12 [GLYBOMINE C] | 13.4 | 94.6 | > 80 | 68.9 | > 80 | 60 | 45.6 | > 80 |
| Cc1cc2c(cc1O)[nH]c1ccc3c(c12)C=CC(C)(C)O3 [GLYCOBORININE] | 17.4 | 100 | > 80 | 73.7 | > 80 | 60 | 49.1 | > 80 |
| COc1ccc2[nH]c3cc(OC)c(C)cc3c2c1 [GLYCOZOLIDINE] | 24.3 | 100 | > 80 | 76 | > 80 | 60 | 51.3 | > 80 |
| Cn1c2ccccc2c(=O)c2ccoc21 [ISODICTAMNINE] | 18.4 | 100 | > 80 | 72.2 | > 80 | 60 | 40.3 | > 80 |
